Assay results reported in ChEMBL document CHEMBL1147094, “Novel in vivo model for the study of human immunodeficiency virus type 1 transcription inhibitors: evaluation of new 6-desfluoroquinolone derivatives” (Antimicrob Agents Chemother, 2007).
In brackets after ≈: the same amount, converted by molar mass. Activity calls are given as the source filed them. The rule behind the calls is not given here.

Legend:
[1] = system: Human immunodeficiency virus 1; assay: Inhibition of viral reactivation in SCID mouse inoculated with HIV1 infected OM10.1 cells at 50 mg/kg, ip for 3 days prior to hTNF alpha administration assessed as viral loads after 18 hrs; type: functional, organism-based; parameters: dose 50 mg/kg
[2] = system: Human immunodeficiency virus 1; assay: Antiviral activity against PMA stimulated HIV1 expression in latently HIV1 infected OM10.1 cells assessed as inhibition of viral mRNA production; type: functional, organism-based
[3] = system: Human immunodeficiency virus 1; assay: Antiviral activity against human PMA stimulated HIV1 expression in latently HIV1 infected U1 cells assessed as decrease in mRNA production; type: functional, organism-based
[4] = Selectivity index, CC50 for OM10.1 cells to EC50 for HIV1 infected OM10.1 cells; type: functional
Summary of the method: (§1)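 OM-10.1 cells at 500,000 cells/ml were exposed to compound for 2 h, then stimulated with 1 ng/ml hTNF-α or 0.02 µM PMA for 2 days at 37°C. Viability was read by MTT staining. The selectivity index is CC50 from MTT divided by EC50 from p24 ELISA run in the same cultures.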

[5] = Cytotoxicity against latently HIV1 infected OM10.1 cells by MTT method; type: cell-based; settings: human, OM10.1 cells latently infected with HIV-1; summary of the method: as §1
[6] = system: Human immunodeficiency virus 1; assay: Antiviral activity against human TNF alpha-stimulated HIV1 expression in latently HIV1 infected OM10.1 cells assessed as inhibition of viral p24 production; type: functional, organism-based
[7] = system: Human immunodeficiency virus 1; assay: Antiviral activity against human TNF-alpha stimulated HIV1 expression in latently HIV1 infected OM10.1 cells assessed as inhibition of viral mRNA production; type: functional, organism-based
[8] = system: Human immunodeficiency virus 1; assay: Antiviral activity against latently HIV1 infected U1 cells assessed as inhibition of viral p24 antigen production; type: functional, organism-based
[9] = system: Human immunodeficiency virus 1; assay: Antiviral activity against HIV1 BaL chronically infected human M/M cells; type: functional, organism-based; settings: Human immunodeficiency virus 1, BaL
[10] = system: Human immunodeficiency virus 1; assay: Antiviral activity against human PMA-stimulated HIV1 expression in latently HIV1 infected U1 cells assessed as inhibition of viral p24 production; type: functional, organism-based
[11] = system: Human immunodeficiency virus 1; assay: Antiviral activity against latently HIV1 infected OM10.1 cells assessed as inhibition of viral p24 antigen production; type: functional, organism-based
[12] = system: Human immunodeficiency virus 1; assay: Antiviral activity against human TNF-alpha stimulated HIV1 expression in latently HIV1 infected U1 cells assessed as decrease in mRNA production; type: functional, organism-based
[13] = system: Human immunodeficiency virus 1; assay: Antiviral activity against human PMA-stimulated HIV1 expression in latently HIV1 infected OM10.1 cells assessed as inhibition of viral p24 production; type: functional, organism-based
[14] = system: Human immunodeficiency virus 1; assay: Antiviral activity against HIV1 BaL acutely infected human M/M cells; type: functional, organism-based; settings: Human immunodeficiency virus 1, BaL
[15] = system: Human immunodeficiency virus 1; assay: Antiviral activity against human TNF alpha-stimulated HIV1 expression in latently HIV1 infected U1 cells assessed as inhibition of viral p24 production; type: functional, organism-based

Row | IC50 [2] [µg/mL] | EC50 [6] [µg/mL] | IC50 [7] [µg/mL] | EC50 [9] [µg/mL] | EC90 [9] [µg/mL] | EC50 [13] [µg/mL] | EC50 [14] [µg/mL] | EC90 [14] [µg/mL] | SMILES | Activity [1] | Activity [3] | Ratio CC50/EC50 [4] | CC50 [5] [µg/mL] | Activity [8] | Activity [10] | Activity [11] | Activity [12] | Activity [15]
1 | 0.032 (≈ 0.0742 µM) | 0.054 (≈ 0.125 µM) | 0.067 (≈ 0.155 µM) | 0.05 (≈ 0.116 µM) | 1 (≈ 2.32 µM) | 0.039 (≈ 0.0904 µM) | 0.05 (≈ 0.116 µM) | 1 (≈ 2.32 µM) | Cn1cc(C(=O)O)c(=O)c2ccc(N3CCN(c4cccc(C(F)(F)F)c4)CC3)cc21 | Active | Dose-dependent effect | 125 | 5 (≈ 11.6 µM) | Dose-dependent effect | Dose-dependent effect | Dose-dependent effect | Dose-dependent effect | Dose-dependent effect
2 | 0.04 (≈ 0.0951 µM) | 0.045 (≈ 0.107 µM) | 0.06 (≈ 0.143 µM) | 0.011 (≈ 0.0262 µM) | 0.16 (≈ 0.381 µM) | 0.04 (≈ 0.0951 µM) | 0.025 (≈ 0.0595 µM) | 0.2 (≈ 0.476 µM) | Cn1cc(C(=O)O)c(=O)c2ccc(N3CCN(c4nc5ccccc5s4)CC3)cc21 | Active | Dose-dependent effect | 125 | 5 (≈ 11.9 µM) | Dose-dependent effect | Dose-dependent effect | Dose-dependent effect | Dose-dependent effect | Dose-dependent effect
